# Source: PubChem BioAssay (several laboratories)
# T cell modulator: modulators of CD8 T cell-vesicle binding, primary screen, mouse 2C CD8+ T cells, flow cytometry | response (vesicle binding), % at 7 µM | 330,000 compounds, 0.068% hits | 2C CD8+ T cell-vesicle binding; active compounds read low;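 active means response, share of CD8 T cells binding vesicles, and their 90th percentile fluorescence all below set limits, cut at about 80% in these data, passing the limit was not always enough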;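 further: values below 100% mean blocked vesicle binding to the CD8+ T cells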
#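 material = purified 2C TCR transgenic mouse naive CD8+ T cells | controls = Unloaded micro-vesicles (low), QL9 vesicles with 0.7% DMSO (high) | detection = cytometric PE anti-B7-1 and Alexa647 anti-CD8 signals after 1% paraformaldehyde fixation | incubation = binding step 1.5 h, 37 °C, antibody labelling 20 min, ice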
# PKA-R1A activ: activators of PKA-R1A holoenzyme, primary screen, biochemical, fluorescence polarization, Cy5-IP20, bovine R1A, mouse PKAc. cAMP-dependent protein kinase type I-alpha regulatory subunit (Bos taurus) + …. PKA-R1A dissociation; scaled: DMSO 0%, 113 µM cGMP 100%. activation, % at 11.4 µM. 340,000 compounds, 0.083% hits. AID 504707, 2011;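 active means percent activation above the mean of all tested compounds plus 3 SD, cut at about 19% in these data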;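 further: higher means more PKAc released from R1A so a rise in polarization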
# ATG4B inh: ATG4B protease inhibitors, primary screen, biochemical, fluorescence, uHTS | Cysteine protease ATG4B (Homo sapiens), Q9Y4P1 | ATG4B cleavage of LC3-PLA2, NBD-HPC fluorescence, 1 h | inhibition, % at 8.33 µM | 340,000 compounds, 0.51% hits; in the data active means inhibition above about 40%
# PfG6PD inh: PfG6PD enzyme inhibitors, primary screen, biochemical, fluorescence intensity, uHTS. glucose-6-phosphate dehydrogenase-6-phosphogluconolactonase (Plasmodium falciparum 3D7). PfGluPho enzyme, NADPH resazurin-diaphorase fluorescence. inhibition, % at 20 µM. 350,000 compounds, 0.78% hits. AID 504690, 2011;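 active means inhibition reaching at least a set limit at 20 µM in the primary screen, cut at about 59% in these data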
# HKDC1 inhibitor: HKDC1 hexokinase inhibitors, primary screen, biochemical, fluorescence, uHTS; Q2TB90; recombinant HKDC1, G6PDH/diaphorase resazurin coupled fluorescence; inhibition, % at 20 µM; 340,000 compounds, 0.16% hits;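 active means inhibition above about 35% when tested at 20 µM, limit read from the data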
# Target sequence (Q2TB90 whole entry, looked up): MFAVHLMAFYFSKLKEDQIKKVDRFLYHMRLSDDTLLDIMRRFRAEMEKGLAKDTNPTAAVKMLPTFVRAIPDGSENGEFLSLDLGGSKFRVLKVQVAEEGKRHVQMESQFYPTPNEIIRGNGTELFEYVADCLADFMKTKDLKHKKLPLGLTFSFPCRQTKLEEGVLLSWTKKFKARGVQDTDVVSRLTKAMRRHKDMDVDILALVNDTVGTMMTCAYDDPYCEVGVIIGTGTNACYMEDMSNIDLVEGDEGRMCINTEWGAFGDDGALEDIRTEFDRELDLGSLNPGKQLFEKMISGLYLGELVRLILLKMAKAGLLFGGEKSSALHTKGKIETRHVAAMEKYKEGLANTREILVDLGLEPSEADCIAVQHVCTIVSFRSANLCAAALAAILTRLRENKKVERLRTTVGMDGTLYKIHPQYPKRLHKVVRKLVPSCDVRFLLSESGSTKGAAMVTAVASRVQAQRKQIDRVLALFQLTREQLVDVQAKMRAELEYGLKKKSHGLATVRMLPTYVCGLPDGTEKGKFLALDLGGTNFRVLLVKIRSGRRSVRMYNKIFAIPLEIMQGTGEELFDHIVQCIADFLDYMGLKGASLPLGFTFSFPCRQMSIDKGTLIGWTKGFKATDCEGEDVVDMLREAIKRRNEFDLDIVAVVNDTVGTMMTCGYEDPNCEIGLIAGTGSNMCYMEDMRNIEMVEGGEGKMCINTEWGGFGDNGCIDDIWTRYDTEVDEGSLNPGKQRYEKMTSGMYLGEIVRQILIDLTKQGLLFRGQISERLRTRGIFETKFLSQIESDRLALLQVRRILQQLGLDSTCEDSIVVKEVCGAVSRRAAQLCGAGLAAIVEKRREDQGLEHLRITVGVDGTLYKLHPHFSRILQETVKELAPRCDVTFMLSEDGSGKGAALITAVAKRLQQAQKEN
#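 Test system: HK5 enzyme. Quantity: 5 µg/mL HK5 final. Reagent: glucose and ATP substrates. Schedule: 90 min reaction incubation at room temperature, dark. Technique: resazurin-to-resorufin fluorescence via G6PDH and diaphorase coupling, 525/613 nm. Control set: DMSO wells with and without enzyme mix.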
# PKA-R2B act: activators of PKA-R2B holoenzyme, primary screen, biochemical, fluorescence polarization, Cy5-IP20, human. AID 504700, 2011. activation, % at 11.4 µM. PKA-R2B holoenzyme dissociation; R2B truncated from residue 108, S112A mutant; 0% DMSO only, 100% 113 µM cGMP. cAMP-dependent protein kinase catalytic subunit beta (Homo sapiens) + cAMP-dependent …. 340,000 compounds, 0.079% hits;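 active means activation above a cutoff set at the mean over all compounds plus 3 SD, cut at about 18% in these data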;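 further: higher means more holoenzyme dissociation and a rise in polarization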
# HKDC1 act conf2: HKDC1 hexokinase activators, confirmation, biochemical, single concentration; shares compounds with HKDC1 inhibitor; recombinant HKDC1, G6PDH/diaphorase resazurin fluorescence; active compounds read low; inhibition, % at 20 µM; 740 compounds, 14% hits;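 active means inhibition at or below a set negative limit, negative inhibition meaning the enzyme was activated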
# PLA2 ctr: PLA2 enzyme inhibition, counter-screen for ATG4B inhibitor project, biochemical, single concentration, uHTS hits | shares compounds with ATG4B inh | purified PLA2, NBD-C6-HPC fluorescence, 45 min | inhibition, % at 8.33 µM | 1,600 compounds, 66% hits | AID 588402, 2011; in the data active means inhibition above about 50%
# PfGluPho conf: PfG6PD inhibitors, hit retest, confirmation, biochemical, fluorescence intensity, single concentration. shares compounds with PfG6PD inh. recombinant PfGluPho, NADPH-diaphorase-resazurin fluorescence. inhibition, % at 20 µM. 2,400 compounds, 34% hits;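 active means inhibition of at least 50% at 20 µM in any single replicate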
# Diaph ctr 10uM: diaphorase inhibitors and chemical oxidizers, confirmation, counter-screen for P. falciparum G6PD inhibitor project, biochemical, fluorescence intensity, 10 µM NADPH. shares compounds with PfG6PD inh. diaphorase-coupled resazurin reduction, NADPH 10 uM. inhibition, % at 20 µM. 820 compounds, 39% hits. AID 504862, 2011;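 active means average inhibition reaching 50% or more with the compound at 20 µM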;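 further: resorufin red fluorescence formed as diaphorase reduces resazurin using NADPH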
# Diaphorase 30uM: diaphorase inhibitors and chemical oxidizers, confirmation, counter-screen for P. falciparum G6PD inhibitor project, biochemical, fluorescence intensity, 30 µM NADPH | shares compounds with PfG6PD inh | Diaphorase/resazurin coupled assay, resorufin fluorescence | inhibition, % at 20 µM | 820 compounds, 29% hits | AID 504863, 2011;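 active means inhibition averaging 50% or more, tested at 20 µM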
# A number is an active result; . = inactive; / = no result given; ! = repeats disagree. The list is not random: actives were taken first. Their share in the collection is about 1.6%.
SMILES,T cell modulator,PKA-R1A activ,ATG4B inh,PfG6PD inh,HKDC1 inhibitor,PKA-R2B act,HKDC1 act conf2,PfGluPho conf,Diaph ctr 10uM,Diaphorase 30uM,others
Cc1nc2cc(NC(=O)c3ccc(S(=O)(=O)N(C)c4ccccc4)cc3)ccc2o1,.,.,.,.,.,.,/,/,/,/,
CC1(C)CC(=O)C2=C(C1)NC(SCC(=O)Nc1ccccc1)=C(C#N)C21CCCCC1,.,.,.,.,.,.,/,/,/,/,
CCn1c2ccccc2c2nc3cc(S(=O)(=O)N4CCOCC4)ccc3nc21,/,.,.,100.3,.,.,-47.4,60.9,.,.,
COCC(=O)OC1CCn2c1nc1c2C(=O)C(C)=C(NC(C)=O)C1=O (stereo not drawn),/,.,.,123.4,68.5,.,.,104.0,99.0,89.5,
Cc1nc(N(C)C2CCCCC2)c2nnn(Cc3ccc(F)cc3)c2n1,/,.,/,.,/,.,/,/,/,/,
O=C(Nc1cccc([N+](=O)[O-])c1)c1ccc2snnc2c1,.,.,.,.,.,.,/,/,/,/,
COC(=O)c1ccc(CCc2cc(O)c(Br)cc2O)cc1,/,.,.,119,69,.,.,.,/,/,
Cc1ccc(-c2csc(NC(=O)c3ccccc3F)c2C(=O)O)cc1,.,.,55,73,.,.,/,51,.,.,PLA2 ctr=58
Cc1ccc(C(=O)c2c(C)oc3c2C(=O)C(=O)c2ccccc2-3)cc1,.,.,.,106.7,48.4,.,.,92.0,92.1,97.9,
C[n+]1c2cc(N)ccc2cc2ccc(N)cc21,/,.,.,77.7,43.6!,.,.,.,/,/,
Cc1nc(COC(=O)c2cc(O)c3ccccc3c2O)cs1,/,.,.,91.8,60.5,.,.,54.9,.,.,
O=C1C=C(NCc2ccccc2)c2ccccc2C1=O,/,.,.,117.6,79.8,.,.,.,/,/,
O=C1C=CC(=O)C(C2=C3C(=O)N(CCc4ccccc4)CC(=O)N3CCC2)=C1,.,/,.,110.0,63.1,/,.,114.0,98.8,82.2,
Cc1oc2ccc(OCc3cccc(Cl)c3)cc2c1C(=O)O,.,.,.,.,.,.,/,/,/,/,
Cc1ccc2[nH]c3c(N4CCN(Cc5ccccc5)CC4)ncnc3c2c1,.,.,.,.,.,.,/,/,/,/,
Cn1cc([N+](=O)[O-])c(C(=O)Nc2ccc(-c3nc4ccccc4[nH]3)cc2)n1,.,.,.,.,.,.,/,/,/,/,
CCc1ccc(OCC(=O)Nc2ccc3oc(=O)ccc3c2)cc1,.,.,.,.,.,.,/,/,/,/,
O=C(O)c1ccc(S(=O)(=O)/N=C2\C=C(Nc3ccccc3F)C(=O)c3ccccc32)cc1,.,.,77,93,81,.,.,/,/,/,PLA2 ctr=75
CCCCN=Cc1c(C)[nH]n(-c2ccccc2)c1=S,.,.,.,.,.,.,/,/,/,/,
Cc1ccc(/C=N/NC(=O)NC2CCCCC2)o1,.,.,.,.,.,.,/,/,/,/,
Cc1nc2c(O)c3c(c(O)c2nc1C)C1C=CC3CC1,/,.,.,123.3,82.0,.,.,102.4,95.0,89.2,
Cc1ccccc1NC(=S)N/N=C/c1ccc(O)cc1O,.,.,.,.,.,.,.,/,/,/,
CCOC(=O)c1sc(NC(=O)CSc2nnc(Cc3ccccc3)o2)c(C#N)c1C,.,.,.,88.1,.,.,.,59.6,.,.,
O=S(=O)(Cc1ccccc1)C(c1ccccc1)S(=O)(=O)Cc1ccccc1,/,.,/,.,/,.,/,/,/,/,
N#Cc1c([N+](=O)[O-])cc([N+](=O)[O-])cc1S(=O)(=O)Cc1ccccc1,.,.,.,109.4,.,.,.,100.5,90.5,92.3,
SMILES,T cell modulator,PKA-R1A activ,ATG4B inh,PfG6PD inh,HKDC1 inhibitor,PKA-R2B act,HKDC1 act conf2,PfGluPho conf,Diaph ctr 10uM,Diaphorase 30uM,others
O=C(O)c1cc(O)c2c(c1)[C@@H]([C@H]1c3cc(C(=O)O)cc(O)c3C(=O)c3c(O[C@@H]4O[C@H](CO)[C@@H](O)[C@H](O)[C@H]4O)cccc31)c1cccc(O[C@@H]3O[C@H](CO)[C@@H](O)[C@H](O)[C@H]3O)c1C2=O,.,/,47,.,80,/,.,/,/,/,PLA2 ctr=.
Cc1cccc(N=C2CCCC2C(=O)Nc2cccc(C)c2C)c1C (stereo not drawn),/,.,.,.,.,.,/,/,/,/,
c1ccc2nc3c(nc2c1)c1ccccc1n3CCN1CCOCC1,.,.,.,.,.,.,/,/,/,/,
CC1=NOC(=O)/C1=C\c1ccc(-c2cccc(Cl)c2)o1,.,.,.,72,38,.,.,.,/,/,
CC(C)c1nc2oc3c(NCC4CCCO4)ncnc3c2c2c1COC(C)(C)C2 (stereo not drawn),/,.,.,65.6,40.0,.,.,.,/,/,
Cc1nc2scc(C)n2c(=O)c1S(=O)(=O)N1CCN(c2cccc(C(F)(F)F)c2)CC1,.,.,.,.,.,.,/,/,/,/,
Cc1oc2c(c1C(=O)c1ccc(Cl)cc1)C(=O)C(=O)c1ccccc1-2,/,.,.,116.7,54.6,.,.,88.3,83.3,77.5,
O=C(COC(=O)C1COc2ccccc2O1)c1ccccc1 (stereo not drawn),/,.,/,.,/,.,/,/,/,/,
O=C1C(O)=CC(=C(c2ccccc2)c2ccccc2)c2ccccc21,/,.,.,116.9,78.4,.,.,.,/,/,
CSc1ncccc1C(=O)OCC(=O)c1[nH]c(C)c(C(C)=O)c1C,.,.,.,.,.,.,/,/,/,/,
COc1ccc(N2C3=C(CC4=C2CCCC4=O)C(=O)CCC3)cc1,.,.,.,96.9,.,.,.,.,/,/,
COc1ccc2[nH]c(=O)c(CN(C(=O)c3cccnc3)c3ccccc3)cc2c1,.,.,.,.,.,.,/,/,/,/,
CCc1nnc(NC(=O)c2cc(Cl)ccn2)s1,.,.,.,.,.,.,/,/,/,/,
